# Key:
# PC-3 = assay: Growth inhibition in PC3 cells; format: functional; conditions: Homo sapiens
# LOX IMVI = assay: Growth inhibition in LOX IMVI cells; format: functional; conditions: Homo sapiens
# MDA-MB-435 = assay: Growth inhibition in MDA-MB-435 cells; format: functional; conditions: Homo sapiens
# [1] = Growth inhibition in HCC116 cells; format: functional; conditions: Homo sapiens
# SN12C = assay: Growth inhibition in SN12C cells; format: functional; conditions: Homo sapiens
# HCT-116 = assay: Cytotoxicity against HCT116 cell line; format: cell-based; conditions: Homo sapiens
# Summary of the method: (§1)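 Log-phase cells were diluted to 20 000–30 000 cells/mL, seeded, and left to attach overnight. They were then exposed to compounds at 10^–5–10^–12 M for 72 h at 37 °C in 5% CO2. Viable cells were measured by MTT, with absorbance read at 595 nm. Each compound ran in triplicate in at least three independent assays. IC50 came from nonlinear regression, and average values were reported.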
# SNB-75 = assay: Growth inhibition in SNB75 cells; format: functional; conditions: Homo sapiens
# DU-145 = assay: Growth inhibition in DU145 cells; format: functional; conditions: Homo sapiens
# K562 = assay: Growth inhibition in K562 cells; format: functional; conditions: Homo sapiens
# SK-MEL-28 = assay: Growth inhibition in SK-MEL-28 cells; format: functional; conditions: Homo sapiens
# OVCAR-8 = assay: Growth inhibition in OVCAR8 cells; format: functional; conditions: Homo sapiens
# EKVX = assay: Growth inhibition in EKVX cells; format: functional; conditions: Homo sapiens
# TK-10 = assay: Growth inhibition in TK10 cells; format: functional; conditions: Homo sapiens
# NCI-H522 = assay: Growth inhibition in NCI-H522 cells; format: functional; conditions: Homo sapiens
# OVCAR-5 = assay: Growth inhibition in OVCAR5 cells; format: functional; conditions: Homo sapiens
# RXF 393 = assay: Growth inhibition in RXF393 cells; format: functional; conditions: Homo sapiens
# MCF7 = assay: Growth inhibition in MCF7 cells; format: functional; conditions: Homo sapiens
# NCI/ADR-RES = assay: Growth inhibition in NCI/ADR-RES cells; format: functional; conditions: Homo sapiens
# HCC 2998 = assay: Growth inhibition in HCC2998 cells; format: functional; conditions: Homo sapiens
# OVCAR-3 = assay: Growth inhibition in OVCAR-3 cells; format: functional; conditions: Homo sapiens
# BT-549 = assay: Growth inhibition in BT549 cells; format: functional; conditions: Homo sapiens
# A498 = assay: Growth inhibition in A498 cells; format: functional; conditions: Homo sapiens
# HT-29 = assay: Growth inhibition in HT29 cells; format: functional; conditions: Homo sapiens
# HOP-92 = assay: Growth inhibition in HOP92 cells; format: functional; conditions: Homo sapiens
# ZR-75-1 = assay: Cytotoxicity against ZR-75-1 cell line; format: cell-based; conditions: Homo sapiens; summary of the method: as §1
# [2] = Growth inhibition in MDA-MB-231/ATCC cells; format: functional; conditions: Homo sapiens
# HL-60 = assay: Growth inhibition in HL60 cells; format: functional; conditions: Homo sapiens
# [3] = Growth inhibition in HCC15 cells; format: functional; conditions: Homo sapiens
# HeLa = assay: Cytotoxicity against HeLa cell line; format: cell-based; conditions: Homo sapiens; summary of the method: as §1
# CAKI-1 = assay: Growth inhibition in CAK1-1 cells; format: functional; conditions: Homo sapiens
# NCI-H322M = assay: Growth inhibition in NCI-H322M cells; format: functional; conditions: Homo sapiens
# [4] = Cytotoxicity against P-glycoprotein-overexpressing KB-V1 cell line; format: cell-based; conditions: Homo sapiens; summary of the method: as §1
# ACHN = assay: Growth inhibition in ACHN cells; format: functional; conditions: Homo sapiens
# M14 = assay: Growth inhibition in M14 cells; format: functional; conditions: Homo sapiens
# SNB-19 = assay: Growth inhibition in SNB19 cells; format: functional; conditions: Homo sapiens
# SF-268 = assay: Growth inhibition in SF268 cells; format: functional; conditions: Homo sapiens
# KM12 = assay: Growth inhibition in KM12 cells; format: functional; conditions: Homo sapiens
# SW-620 = assay: Growth inhibition in SW620 cells; format: functional; conditions: Homo sapiens
# UACC-62 = assay: Growth inhibition in UACC62 cells; format: functional; conditions: Homo sapiens
# UACC-257 = assay: Growth inhibition in UACC257 cells; format: functional; conditions: Homo sapiens
# HOP-62 = assay: Growth inhibition in HOP62 cells; format: functional; conditions: Homo sapiens
# IGROV-1 = assay: Growth inhibition in IGROV1 cells; format: functional; conditions: Homo sapiens
# COLO 205 = assay: Growth inhibition in COLO205 cells; format: functional; conditions: Homo sapiens
# SK-MEL-2 = assay: Growth inhibition in SK-MEL-2 cells; format: functional; conditions: Homo sapiens
# U-251 = assay: Growth inhibition in U251cells; format: functional; conditions: Homo sapiens
# UO-31 = assay: Growth inhibition in UO31 cells; format: functional; conditions: Homo sapiens
# NCI-H226 = assay: Growth inhibition in NCI-H226 cells; format: functional; conditions: Homo sapiens
# SK-OV-3 = assay: Growth inhibition in SKOV3 cells; format: functional; conditions: Homo sapiens
# OVCAR-4 = assay: Growth inhibition in OVCAR4 cells; format: functional; conditions: Homo sapiens
# NCI-H460 = assay: Growth inhibition in NCI-H460 cells; format: functional; conditions: Homo sapiens
# CCRF-CEM = assay: Growth inhibition in CCRF-CEM cells; format: functional; conditions: Homo sapiens
# NCI-H23 = assay: Growth inhibition in NCI-H23 cells; format: functional; conditions: Homo sapiens
# Tubulin = assay: Inhibition of tubulin polymerization; format: protein-complex assay, Homo sapiens
# Summary of the method: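 Kit-based assay run per the manufacturer's instructions. Tubulin (>99% pure, 3 mg/mL) in G-PEM buffer, in a prewarmed plate with compound at 0.03–30 μM. OD340 nm read every 60 s at 37 °C for 1 h.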
# SF-295 = assay: Growth inhibition in SF295 cells; format: functional; conditions: Homo sapiens
# [5] = Growth inhibition in HS 578T cells; format: functional; conditions: Homo sapiens
# A549 = assay: Growth inhibition in A549 cells; format: functional; conditions: Homo sapiens
# SK-MEL-5 = assay: Growth inhibition in SK-MEL-5 cells; format: functional; conditions: Homo sapiens
# [6] = Cytotoxicity against KB-3-1 cell line; format: cell-based; conditions: Homo sapiens; summary of the method: as §1
# 786-0 = assay: Growth inhibition in 786-0 cells; format: functional; conditions: Homo sapiens
# SF-539 = assay: Growth inhibition in SF539 cells; format: functional; conditions: Homo sapiens
# T47D = assay: Growth inhibition in T47D cells; format: functional; conditions: Homo sapiens
compound,measurement,setting,value
COc1cc(-c2nncn2-c2ccc3c(ccn3C)c2)cc(OC)c1OC,GI50,PC-3,0.0195 µM
same,GI50,LOX IMVI,0.0562 µM
same,GI50,MDA-MB-435,< 0.01 µM
same,GI50,[1],0.0309 µM
same,GI50,SN12C,0.0631 µM
same,IC50,HCT-116,0.00739 µM
same,GI50,SNB-75,0.0129 µM
same,GI50,DU-145,< 0.01 µM
same,GI50,K562,0.0148 µM
same,GI50,SK-MEL-28,< 0.01 µM
same,GI50,OVCAR-8,0.0427 µM
same,GI50,EKVX,< 0.01 µM
same,GI50,TK-10,< 0.01 µM
same,GI50,NCI-H522,< 0.01 µM
same,GI50,OVCAR-5,0.0479 µM
same,GI50,RXF 393,< 0.01 µM
same,GI50,MCF7,0.0437 µM
same,GI50,NCI/ADR-RES,0.0209 µM
same,GI50,HCC 2998,0.024 µM
same,GI50,OVCAR-3,< 0.01 µM
same,GI50,BT-549,0.0372 µM
same,GI50,A498,0.0158 µM
same,GI50,HT-29,0.0229 µM
same,GI50,HOP-92,0.0832 µM
same,IC50,ZR-75-1,0.0238 µM
same,GI50,[2],0.0309 µM
same,GI50,HL-60,0.0417 µM
same,GI50,[3],0.0355 µM
same,IC50,HeLa,0.00873 µM
same,GI50,CAKI-1,< 0.01 µM
same,GI50,NCI-H322M,< 0.01 µM
same,IC50,[4],0.0208 µM
same,GI50,ACHN,0.0347 µM
same,GI50,M14,0.0186 µM
same,GI50,SNB-19,0.0447 µM
same,GI50,SF-268,< 0.01 µM
same,GI50,KM12,< 0.01 µM
same,GI50,SW-620,0.0339 µM
same,GI50,UACC-62,< 0.01 µM
same,GI50,UACC-257,0.245 µM
same,GI50,HOP-62,0.0186 µM
same,GI50,IGROV-1,0.0355 µM
same,GI50,COLO 205,0.0288 µM
same,GI50,SK-MEL-2,0.166 µM
same,GI50,U-251,0.0331 µM
same,GI50,UO-31,0.0324 µM
same,GI50,NCI-H226,85.1 µM
same,GI50,SK-OV-3,0.0316 µM
same,GI50,OVCAR-4,1.05 µM
same,GI50,NCI-H460,0.0331 µM
same,GI50,CCRF-CEM,0.0324 µM
same,GI50,NCI-H23,0.0457 µM
same,IC50,Tubulin,3 µM
same,GI50,SF-295,< 0.01 µM
same,GI50,[5],0.0162 µM
same,GI50,A549,0.0372 µM
same,GI50,SK-MEL-5,0.0141 µM
same,IC50,[6],0.0099 µM
same,GI50,786-0,0.0324 µM
same,GI50,SF-539,< 0.01 µM
same,GI50,T47D,0.0447 µM

# From ChEMBL document CHEMBL1141374 (J Med Chem, 2007)
